ChEMBL document CHEMBL2169869, “Assay and inhibition of diacylglycerol lipase activity” (Bioorg Med Chem Lett, 2012)
The source made the active and inactive calls. The rule behind the calls is not given here.

What was measured:
[1] = target: T1, Diacylglycerol lipase-alpha (Homo sapiens) (UniProt Q9Y4D2); experiment: Inhibition of human DAGLalpha expressed in HEK293T cell membrane using [14C]SAG substrate at 10 uM in detergent free solution by […]; format: cell-based; details: HEK-293T
T1 sequence (whole entry): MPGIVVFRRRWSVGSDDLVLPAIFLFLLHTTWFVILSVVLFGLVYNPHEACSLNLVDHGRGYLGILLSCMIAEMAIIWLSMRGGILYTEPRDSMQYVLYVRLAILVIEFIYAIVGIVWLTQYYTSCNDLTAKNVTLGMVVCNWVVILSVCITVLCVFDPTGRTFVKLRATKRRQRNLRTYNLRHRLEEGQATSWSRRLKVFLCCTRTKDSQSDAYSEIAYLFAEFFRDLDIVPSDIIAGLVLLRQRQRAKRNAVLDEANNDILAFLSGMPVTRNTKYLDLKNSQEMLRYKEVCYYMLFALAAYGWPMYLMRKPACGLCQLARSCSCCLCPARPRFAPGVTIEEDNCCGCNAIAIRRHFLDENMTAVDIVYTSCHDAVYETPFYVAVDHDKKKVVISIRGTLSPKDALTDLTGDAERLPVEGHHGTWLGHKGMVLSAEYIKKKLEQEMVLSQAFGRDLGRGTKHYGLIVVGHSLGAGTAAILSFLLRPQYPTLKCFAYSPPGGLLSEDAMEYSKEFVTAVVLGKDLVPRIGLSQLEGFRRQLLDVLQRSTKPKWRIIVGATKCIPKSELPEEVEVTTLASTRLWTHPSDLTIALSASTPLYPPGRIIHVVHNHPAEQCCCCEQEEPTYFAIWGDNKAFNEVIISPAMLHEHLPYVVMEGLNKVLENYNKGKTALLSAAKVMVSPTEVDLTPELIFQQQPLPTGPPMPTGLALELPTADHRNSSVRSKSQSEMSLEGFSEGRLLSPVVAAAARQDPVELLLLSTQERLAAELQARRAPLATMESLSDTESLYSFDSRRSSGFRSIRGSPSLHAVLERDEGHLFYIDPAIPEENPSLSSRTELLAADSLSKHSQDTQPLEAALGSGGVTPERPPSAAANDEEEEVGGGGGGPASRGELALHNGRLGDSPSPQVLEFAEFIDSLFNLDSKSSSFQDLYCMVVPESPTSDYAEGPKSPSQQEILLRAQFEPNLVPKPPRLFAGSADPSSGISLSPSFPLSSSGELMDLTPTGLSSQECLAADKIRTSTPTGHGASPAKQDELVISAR

[2] = species on record: Sus scrofa; experiment: Inhibition of porcine pancreatic lipase type 2 at 10 uM by FRET assay
[3] = target: T1, Diacylglycerol lipase-alpha (Homo sapiens); experiment: Inhibition of human DAGLalpha expressed in HEK293T cell membrane using [14C]SAG substrate at 10 uM using JZL184 pretreated protein in detergent free solution by […]; format: cell-based; details: HEK-293T
[4] = target: T2, Fatty-acid amide hydrolase 1 (Rattus norvegicus) (UniProt P97612); experiment: Inhibition of rat histidine tagged FAAH expressed in Escherichia coli at 10 uM by coumarin ester substrate fluorescence assay
T2 sequence (whole entry): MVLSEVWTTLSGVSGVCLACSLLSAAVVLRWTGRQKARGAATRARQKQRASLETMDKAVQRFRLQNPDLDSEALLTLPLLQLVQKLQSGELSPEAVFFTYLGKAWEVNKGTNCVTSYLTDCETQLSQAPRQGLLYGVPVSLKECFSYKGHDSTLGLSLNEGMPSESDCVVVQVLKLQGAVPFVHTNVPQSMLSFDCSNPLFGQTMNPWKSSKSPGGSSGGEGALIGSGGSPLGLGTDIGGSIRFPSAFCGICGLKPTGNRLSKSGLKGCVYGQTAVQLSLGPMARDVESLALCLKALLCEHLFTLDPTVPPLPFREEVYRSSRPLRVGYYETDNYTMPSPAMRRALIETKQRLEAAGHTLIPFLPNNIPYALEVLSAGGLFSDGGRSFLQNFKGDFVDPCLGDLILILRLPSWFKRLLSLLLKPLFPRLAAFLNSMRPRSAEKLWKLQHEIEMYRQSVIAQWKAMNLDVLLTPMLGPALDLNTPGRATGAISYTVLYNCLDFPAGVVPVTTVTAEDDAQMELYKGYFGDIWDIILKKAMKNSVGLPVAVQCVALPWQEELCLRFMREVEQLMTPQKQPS

[5] = target: T1, Diacylglycerol lipase-alpha (Homo sapiens); experiment: Inhibition of human DAGLalpha expressed in HEK293T cell membrane using [14C]SAG substrate at 10 uM in detergent free solution by scintillation counting based radio-TLC assay; details: HEK-293T
[6] = target: T3, Diacylglycerol lipase-alpha (Homo sapiens, UniProt Q9Y4D2); experiment: Inhibition of human DAGLalpha
T3 sequence (Q9Y4D2 whole entry): T1 sequence (whole entry)

[7] = system: Bacteria; experiment: Inhibition of bacterial lipoprotein lipase at 10 uM by FRET assay
[8] = target: T4, Fatty-acid amide hydrolase 1 (Rattus norvegicus, UniProt P97612); experiment: Inhibition of rat histidine tagged FAAH expressed in Escherichia coli by coumarin ester substrate fluorescence assay
T4 sequence (P97612 whole entry): T2 sequence (whole entry)

[9] = target: T5, Monoglyceride lipase (Homo sapiens) (UniProt Q99685); experiment: Inhibition of human N-terminal histidine tagged full length MAGL expressed in Escherichia coli at 10 uM by coumarin ester substrate fluorescence assay
T5 sequence (whole entry): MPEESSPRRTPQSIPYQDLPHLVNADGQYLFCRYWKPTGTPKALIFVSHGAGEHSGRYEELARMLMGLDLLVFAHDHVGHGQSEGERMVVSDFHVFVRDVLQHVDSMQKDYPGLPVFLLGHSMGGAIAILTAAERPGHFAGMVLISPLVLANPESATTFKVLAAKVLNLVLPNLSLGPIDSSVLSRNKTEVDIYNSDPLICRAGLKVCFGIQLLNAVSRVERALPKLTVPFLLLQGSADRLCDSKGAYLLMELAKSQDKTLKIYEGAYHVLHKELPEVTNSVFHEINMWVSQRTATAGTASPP

[10] = target: T6, Diacylglycerol lipase-alpha (Mus musculus) (UniProt Q6WQJ1); experiment: Inhibition of mouse DAGLalpha expressed in HEK293T cell membrane using [14C]SAG substrate at 10 nM by scintillation counting based radio-TLC assay; format: cell membranes; details: HEK-293T
T6 sequence (whole entry): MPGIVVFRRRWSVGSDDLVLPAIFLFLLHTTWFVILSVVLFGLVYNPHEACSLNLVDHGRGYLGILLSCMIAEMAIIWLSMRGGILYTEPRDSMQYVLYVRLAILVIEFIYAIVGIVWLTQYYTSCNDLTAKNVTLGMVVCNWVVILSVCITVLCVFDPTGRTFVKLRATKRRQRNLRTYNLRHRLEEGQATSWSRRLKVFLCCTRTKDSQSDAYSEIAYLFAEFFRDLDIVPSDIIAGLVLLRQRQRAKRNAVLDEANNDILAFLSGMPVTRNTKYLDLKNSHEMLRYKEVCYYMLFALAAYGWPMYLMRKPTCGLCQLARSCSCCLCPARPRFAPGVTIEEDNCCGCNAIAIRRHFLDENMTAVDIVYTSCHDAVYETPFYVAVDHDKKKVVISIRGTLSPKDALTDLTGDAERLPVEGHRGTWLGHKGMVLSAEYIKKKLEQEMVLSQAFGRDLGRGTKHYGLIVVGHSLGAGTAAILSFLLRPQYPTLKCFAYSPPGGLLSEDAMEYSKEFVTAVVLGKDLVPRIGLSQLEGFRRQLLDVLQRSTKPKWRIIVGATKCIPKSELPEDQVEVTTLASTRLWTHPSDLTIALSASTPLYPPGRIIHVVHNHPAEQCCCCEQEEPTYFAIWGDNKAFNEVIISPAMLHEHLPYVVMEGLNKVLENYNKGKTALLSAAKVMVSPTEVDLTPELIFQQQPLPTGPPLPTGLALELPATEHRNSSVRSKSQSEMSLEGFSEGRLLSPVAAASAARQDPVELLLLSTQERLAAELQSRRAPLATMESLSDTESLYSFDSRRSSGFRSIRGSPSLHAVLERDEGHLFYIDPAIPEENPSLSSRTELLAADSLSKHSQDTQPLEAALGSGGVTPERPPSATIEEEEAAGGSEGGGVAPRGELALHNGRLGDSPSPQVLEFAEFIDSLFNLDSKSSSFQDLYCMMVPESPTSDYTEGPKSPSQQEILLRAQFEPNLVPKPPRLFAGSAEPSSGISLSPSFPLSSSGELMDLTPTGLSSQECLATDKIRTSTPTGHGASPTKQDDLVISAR

[11] = target: T1, Diacylglycerol lipase-alpha (Homo sapiens); experiment: Inhibition of human DAGLalpha expressed in HEK293T cell membrane using [14C]SAG substrate at 10 uM in presence of 0.015% Triton X-100 by scintillation counting based radio-TLC assay; format: cell membranes; details: HEK-293T
Procedure, shortened: (§1)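 Sonicated HEK293T protein (100 μg) in 50 mM Tris pH 7.4 with 10 mM CaCl2. Inhibitor in DMSO (10% DMSO standard) preincubated 15 min at 37 °C. [14C]SAG was added to 20 μM final for 20 min at 37 °C, with Triton X-100 where the line states it. Quenched with 2:1 CHCl3/MeOH. Silica TLC in CHCl3/MeOH/NH4OH 86:14:0.75, then 12 h phosphorimaging. Activity = (2-AG+AA)/(2-AG+AA+SAG). Background-subtracted; n=1–2.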

[12] = target: T2, Fatty-acid amide hydrolase 1 (Rattus norvegicus); experiment: Inhibition of rat histidine tagged FAAH expressed in Escherichia coli at 1 uM by coumarin ester substrate fluorescence assay
[13] = target: T5, Monoglyceride lipase (Homo sapiens); experiment: Inhibition of human N-terminal histidine tagged full length MAGL expressed in Escherichia coli at 100 nM by coumarin ester substrate fluorescence assay
[14] = target: T1, Diacylglycerol lipase-alpha (Homo sapiens); experiment: Inhibition of human DAGLalpha expressed in HEK293T cell membrane using [14C]SAG substrate at 10 uM in detergent free solution using JZL184 pretreated protein by scintillation counting based radio-TLC assay; format: cell membranes; details: HEK-293T
Procedure, shortened: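 Same hDAGLα radio-TLC as above: Tris/CaCl2 pH 7.4, 15 min inhibitor preincubation at 37 °C, 20 μM [14C]SAG for 20 min at 37 °C, TLC with phosphorimaging, activity as (2-AG+AA)/total label.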

[15] = target: T1, Diacylglycerol lipase-alpha (Homo sapiens); experiment: Inhibition of human DAGLalpha expressed in HEK293T cell membrane using [14C]SAG substrate at 10 uM in presence of 0.05% Triton X-100 by […]; format: cell-based; details: HEK-293T
[16] = target: T6, Diacylglycerol lipase-alpha (Mus musculus); experiment: Inhibition of mouse DAGLalpha expressed in HEK293T cell membrane using [14C]SAG substrate at 10000 nM by scintillation counting based radio-TLC assay; format: cell membranes; details: HEK-293T
[17] = target: T1, Diacylglycerol lipase-alpha (Homo sapiens); experiment: Inhibition of human DAGLalpha expressed in HEK293T cell membrane using [14C]SAG substrate at 10 uM in presence of 0.05% Triton X-100 by scintillation counting based radio-TLC assay; format: cell membranes; details: HEK-293T; procedure, shortened: as §1

| SMILES | inhibition [1] | inhibition [2] | inhibition [3] | inhibition [4] | inhibition [5] | IC50 [6] | inhibition [7] | IC50 [8] | inhibition [9] | inhibition [10] | inhibition [11] | inhibition [12] | inhibition [13] | inhibition [14] | inhibition [15] | inhibition [16] | inhibition [17] |
| --- | --- | --- | --- | --- | --- | --- | --- | --- | --- | --- | --- | --- | --- | --- | --- | --- | --- |
| O=C(NCCCCCCNC(=O)ON=C1CCCCC1)ON=C1CCCCC1 | 70% | 78% | 40% | 95% | 30% | 65000 nM | < 0% | 2240 nM | 22% | – | – | – | – | – | – | – | – |
| O=S(=O)(F)Cc1ccccc1 [PHENYLMETHYLSULFONYLFLUORIDE] | – | – | – | – | – | – | < 0% | 833 nM | – | inactive | – | – | – | – | – | – | – |
| CCCCCCC[C@H]1OC(=O)[C@H]1CCCCCC (racemic) | – | 94% | 65% | 94% | – | – | 33% | – | 100% | – | 25% | 13% | 66% | – | – | – | – |
| O=C(N[C@H]1COC1=O)OCc1ccccc1 | 17% | < 0% | 7% | 10% | inactive | – | < 0% | – | 13% | inactive | – | – | – | < 0% | – | – | – |
| CCCCCCCCCCCCCC1CC(=O)O1 (racemic) | 14% | 38% | – | 10% | – | – | < 0% | – | 4% | – | 45% | – | – | – | 72% | < 0% | 25% |
| CCCCCCC[C@@H]1OC(=O)[C@H]1CCCCCC (racemic) | – | 96% | 69% | 79% | – | – | 67% | – | 55% | – | 37% | – | – | – | – | – | – |
| NC(=O)c1cccc(-c2cccc(OC(=O)NC3CCCCC3)c2)c1 | 22% | 68% | 7% | – | inactive | – | 21% | – | 18% | inactive | – | – | – | – | – | < 0% | – |
| O=C(Oc1ccc([N+](=O)[O-])cc1)N1CCN(Cc2cccc(Oc3ccccc3)c2)CC1 | 84% | 43% | 55% | – | inactive | – | < 0% | – | – | inactive | – | – | – | – | – | 10% | – |
